Several values for one entry are separate records, joined by “and”; a condition that tells them apart may be missing. Equal values may be shown once. Activity calls are given as the source filed them. The rule behind the calls is not given here.
How the values were obtained:
[1] = biological target: T1, Androgen receptor (Rattus norvegicus) (UniProt P15207); assay: Relative binding affinity against androgen receptor of rat prostate at 0 degree centigrade; N means negative, < 0.1
T1 sequence (whole entry): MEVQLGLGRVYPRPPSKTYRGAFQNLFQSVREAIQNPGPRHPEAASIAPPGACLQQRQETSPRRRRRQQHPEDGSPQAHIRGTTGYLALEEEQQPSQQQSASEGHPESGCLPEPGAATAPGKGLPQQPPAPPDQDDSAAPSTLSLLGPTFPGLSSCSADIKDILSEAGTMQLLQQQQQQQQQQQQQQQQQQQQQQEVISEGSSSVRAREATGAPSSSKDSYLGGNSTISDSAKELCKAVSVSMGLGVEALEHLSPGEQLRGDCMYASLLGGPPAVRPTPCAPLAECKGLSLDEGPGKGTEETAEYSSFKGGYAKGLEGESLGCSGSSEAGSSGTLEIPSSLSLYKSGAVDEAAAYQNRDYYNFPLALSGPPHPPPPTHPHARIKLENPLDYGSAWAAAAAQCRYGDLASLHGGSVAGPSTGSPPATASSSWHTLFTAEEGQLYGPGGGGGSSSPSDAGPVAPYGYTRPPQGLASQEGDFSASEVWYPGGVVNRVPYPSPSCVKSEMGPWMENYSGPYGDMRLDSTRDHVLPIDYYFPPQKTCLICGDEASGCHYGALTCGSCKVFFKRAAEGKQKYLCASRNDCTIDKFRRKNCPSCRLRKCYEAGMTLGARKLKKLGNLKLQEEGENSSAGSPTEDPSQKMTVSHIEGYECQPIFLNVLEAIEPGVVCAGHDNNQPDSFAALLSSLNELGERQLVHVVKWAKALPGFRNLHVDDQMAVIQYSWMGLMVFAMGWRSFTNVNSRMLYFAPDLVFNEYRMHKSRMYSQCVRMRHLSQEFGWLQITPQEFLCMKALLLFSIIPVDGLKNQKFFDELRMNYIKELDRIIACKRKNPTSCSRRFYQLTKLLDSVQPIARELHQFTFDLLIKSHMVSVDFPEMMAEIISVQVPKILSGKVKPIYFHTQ
Summary of the method: (§1)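 Ventral prostate cytosol from rats (4-5 weeks) castrated 1 day before, prepared in pH 7.5 phosphate buffer and spun 2 h at 200000g. Incubated with competitor (0.4 nM-40 μM) and 3H-DHT or 3H-methylnandrolone for 16-20 h at 0 °C or 2 h at 15 °C. Dextran-coated charcoal separation. RBA taken against DHT standard (=100); negative means RBA <0.1%.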

[2] = biological target: T1, Androgen receptor (Rattus norvegicus); assay: Relative binding affinity against androgen receptor of rat prostate at 15 degree centigrade; N means negative, < 0.1; summary of the method: as §1
[3] = biological target: T2, Mineralocorticoid receptor (Rattus norvegicus) (UniProt P22199); assay: Relative binding affinity against mineralocorticoid receptor of rat kidney at 0 degree centigrade; value ranges from 44-58%
T2 sequence (whole entry): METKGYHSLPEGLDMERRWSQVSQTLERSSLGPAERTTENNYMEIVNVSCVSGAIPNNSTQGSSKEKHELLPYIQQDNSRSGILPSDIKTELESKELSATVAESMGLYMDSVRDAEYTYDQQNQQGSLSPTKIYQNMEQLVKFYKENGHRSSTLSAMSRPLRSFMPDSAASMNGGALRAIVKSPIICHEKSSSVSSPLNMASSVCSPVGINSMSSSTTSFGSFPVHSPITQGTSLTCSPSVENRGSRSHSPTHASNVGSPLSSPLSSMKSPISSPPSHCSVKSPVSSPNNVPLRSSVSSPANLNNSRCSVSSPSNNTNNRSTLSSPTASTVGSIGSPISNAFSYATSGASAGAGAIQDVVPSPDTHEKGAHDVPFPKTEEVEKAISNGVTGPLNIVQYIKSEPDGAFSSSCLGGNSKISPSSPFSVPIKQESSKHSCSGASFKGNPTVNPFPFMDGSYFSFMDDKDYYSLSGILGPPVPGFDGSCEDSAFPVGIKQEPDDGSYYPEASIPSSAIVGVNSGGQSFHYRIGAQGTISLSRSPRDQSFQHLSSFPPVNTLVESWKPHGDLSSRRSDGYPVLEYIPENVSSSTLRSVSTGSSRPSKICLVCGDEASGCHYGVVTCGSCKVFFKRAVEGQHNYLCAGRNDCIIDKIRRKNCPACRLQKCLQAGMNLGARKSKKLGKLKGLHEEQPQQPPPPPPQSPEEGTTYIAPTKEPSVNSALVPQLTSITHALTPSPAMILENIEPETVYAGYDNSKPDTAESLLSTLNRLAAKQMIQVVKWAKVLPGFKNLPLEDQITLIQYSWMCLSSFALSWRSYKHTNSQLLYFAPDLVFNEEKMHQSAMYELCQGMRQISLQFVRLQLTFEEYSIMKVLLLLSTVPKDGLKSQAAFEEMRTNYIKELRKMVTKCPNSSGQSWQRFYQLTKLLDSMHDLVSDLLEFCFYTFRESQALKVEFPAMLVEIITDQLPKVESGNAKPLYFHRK
Summary of the method: (§2)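 Kidney cytosol from male Sprague-Dawley rats (4-8 weeks), adrenalectomized 1-2 days before, prepared in pH 7.5 phosphate buffer with DTT, sucrose and 10 mM molybdate, spun at 200000g. Incubated with competitor (0.4 nM-40 μM) and about 1 nM 3H-aldosterone for 42-48 h at 0 °C or 100-120 min at 25/26 °C. Dextran-coated charcoal separation. RBA = ratio of 50%-inhibition concentrations versus aldosterone standard (=100).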

[4] = biological target: T2, Mineralocorticoid receptor (Rattus norvegicus); assay: Relative binding affinity against mineralocorticoid receptor of rat kidney at 25 degree Centigrade; summary of the method: as §2
[5] = biological target: T2, Mineralocorticoid receptor (Rattus norvegicus); assay: Agonist activity for urinary Na/k at 250 ug/kg; assay type: functional; details: Urine
Summary of the method: (§3)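 Male Slc:Wistar rats, 7 weeks old, bilaterally adrenalectomized 2 days before assay, kept on 0.45% NaCl. Sugar cubes replaced diet the next evening, with 6 mL 0.45% NaCl/100 g given ip that evening and again on assay morning. Aldosterone (5 μg/kg in sesame oil) or none given sc, test compound sc right after. Urinary Na and K measured by atomic absorption; Na/K reported as mean ± SE.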

[6] = biological target: T2, Mineralocorticoid receptor (Rattus norvegicus); assay: Agonist activity for urinary Na/k at 2500 ug/kg; assay type: functional; details: Urine; summary of the method: as §3
[7] = biological target: T2, Mineralocorticoid receptor (Rattus norvegicus); assay: Agonist activity for urinary Na/k at 25000 ug/kg; assay type: functional; details: Urine; summary of the method: as §3
[8] = biological target: T2, Mineralocorticoid receptor (Rattus norvegicus); assay: Aldosterone (0 ug/kg) antagonist activity for urinary Na/k at 0 ug/kg; assay type: functional; details: Urine; summary of the method: as §3
[9] = biological target: T2, Mineralocorticoid receptor (Rattus norvegicus); assay: (§4) Aldosterone (0 ug/kg) antagonist and agonist activity for urinary Na/k at 0 ug/kg; assay type: functional; details: Urine; summary of the method: as §3
[10] = biological target: T2, Mineralocorticoid receptor (Rattus norvegicus); assay: Aldosterone (0 ug/kg) antagonist and agonist activity for urinary Na/k at 2500 ug/kg; assay type: functional; details: Urine; summary of the method: as §3
[11] = biological target: T2, Mineralocorticoid receptor (Rattus norvegicus); assay: Aldosterone (5 ug/kg) antagonist activity for urinary Na/k at 0 ug/kg; assay type: functional; details: Urine; summary of the method: as §3
[12] = biological target: T2, Mineralocorticoid receptor (Rattus norvegicus); assay: Aldosterone (5 ug/kg) antagonist activity for urinary Na/k at 250 ug/kg; assay type: functional; details: Urine; summary of the method: as §3
[13] = biological target: T2, Mineralocorticoid receptor (Rattus norvegicus); assay: Aldosterone (5 ug/kg) antagonist activity for urinary Na/k at 25000 ug/kg; assay type: functional; details: Urine; summary of the method: as §3
[14] = biological target: T2, Mineralocorticoid receptor (Rattus norvegicus); assay: Aldosterone (5 ug/kg) antagonist activity for urinary Na/k at 2500 ug/kg; assay type: functional; details: Urine; summary of the method: as §3
[15] = biological target: T2, Mineralocorticoid receptor (Rattus norvegicus); assay: Aldosterone (5 ug/kg) antagonist and agonist activity for urinary Na/k at 0 ug/kg; assay type: functional; details: Urine; summary of the method: as §3
[16] = biological target: T2, Mineralocorticoid receptor (Rattus norvegicus); assay: Aldosterone (5 ug/kg) antagonist and agonist activity for urinary Na/k at 2500 ug/kg; assay type: functional; details: Urine; summary of the method: as §3
[17] = biological target: T2, Mineralocorticoid receptor (Rattus norvegicus); assay: Aldosterone (0 ug/kg) antagonist and agonist activity for urinary Na/k at 250 ug/kg; assay type: functional; details: Urine; summary of the method: as §3
[18] = biological target: T2, Mineralocorticoid receptor (Rattus norvegicus); assay: Aldosterone (5 ug/kg) antagonist and agonist activity for urinary Na/k at 250 ug/kg; assay type: functional; details: Urine; summary of the method: as §3
[19] = biological target: T2, Mineralocorticoid receptor (Rattus norvegicus); assay: Relative binding affinity against mineralocorticoid receptor of rat kidney at 0 degree centigrade; value ranges from 36-63%; summary of the method: as §2
[20] = biological target: T2, Mineralocorticoid receptor (Rattus norvegicus); assay: Aldosterone (0 ug/kg) antagonist and agonist activity for urinary Na/k at 2.5 ug/kg; assay type: functional; details: Urine; summary of the method: as §3
[21] = biological target: T2, Mineralocorticoid receptor (Rattus norvegicus); assay: Aldosterone (0 ug/kg) antagonist and agonist activity for urinary Na/k at 25 ug/kg; assay type: functional; details: Urine; summary of the method: as §3
[22] = biological target: T2, Mineralocorticoid receptor (Rattus norvegicus); assay: Aldosterone (5 ug/kg) antagonist and agonist activity for urinary Na/k at 2.5 ug/kg; assay type: functional; details: Urine; summary of the method: as §3
[23] = biological target: T2, Mineralocorticoid receptor (Rattus norvegicus); assay: Aldosterone (5 ug/kg) antagonist and agonist activity for urinary Na/k at 25 ug/kg; assay type: functional; details: Urine; summary of the method: as §3
[24] = biological target: T2, Mineralocorticoid receptor (Rattus norvegicus); assay: Relative binding affinity against mineralocorticoid receptor of rat kidney at 0 degree Centigrade; summary of the method: as §2
[25] = biological target: T2, Mineralocorticoid receptor (Rattus norvegicus); assay: as §4; assay type: functional; details: Urine; summary of the method: as §3; remark: listed apart in the source
[26] = biological target: T2, Mineralocorticoid receptor (Rattus norvegicus); assay: Aldosterone (0 ug/kg) antagonist and agonist activity for urinary Na/k at 25000 ug/kg; assay type: functional; details: Urine; summary of the method: as §3
[27] = biological target: T2, Mineralocorticoid receptor (Rattus norvegicus); assay: Aldosterone (5 ug/kg) antagonist and agonist activity for urinary Na/k at 25000 ug/kg; assay type: functional; details: Urine; summary of the method: as §3
[28] = biological target: T2, Mineralocorticoid receptor (Rattus norvegicus); assay: Relative binding affinity against mineralocorticoid receptor of rat kidney at 0 degree centigrade; value ranges from […]-[…]%
[29] = biological target: T2, Mineralocorticoid receptor (Rattus norvegicus); assay: Relative binding affinity against mineralocorticoid receptor of rat kidney at 25 degree centigrade; value ranges from […]-[…]%

SMILES	RBA [1]	RBA [4] [%]	Activity [9]	Activity [10]	Activity [15]	Activity [16]	RBA [24] [%]	further results
CC12CCC(=O)C=C1CCC1C3CC[C@@]4(CCC(=O)O4)C34COC(C4)[C@@]12F (stereo not given in full)	inactive	23	5.1	3.5	0.4	2.5	–	RBA [2]: inactive; RBA [3]: 44%; Activity [5]: 3.42; Activity [6]: 2.7; Activity [7]: 1.95; Activity [8]: 4.07; Activity [11]: 0.75; Activity [12]: 1.33; Activity [13]: 2.13; Activity [14]: 2.08
CC12CCC(=O)C=C1CCC1C3CCC(C(=O)CO)C34COC(C4)[C@@H]12 (stereo not given in full)	inactive	32	3.5	–	0.8	–	–	Activity [17]: 1.8; Activity [18]: 1.7; RBA [19]: 36%
CC12CCC(=O)C=C1CCC1C3CCC(C(=O)CO)C34COC(C4)[C@@]12F (stereo not given in full)	inactive	270	4.8	–	1	–	320	Activity [20]: 2.8; Activity [21]: 0.3; Activity [22]: 0.7; Activity [23]: 0.1; RBA [2]: inactive
CC12CCC(=O)C=C1CCC1C3CC[C@@]4(CCC(=O)O4)C34COC(C4)[C@@H]12 (stereo not given in full)	–	1.1	3.8	8.8	1.1 and 0.7	2.4	1.8	Activity [25]: 7.7; Activity [26]: 3.8; Activity [27]: 2.2
CC(=O)S[C@@H]1CC2=CC(=O)CCC2(C)C2C3CC4(CO3)C(CC[C@@]43CCC(=O)O3)C21 (stereo not given in full)	–	0.4	7.7	6.4	1.1	1.6	0.1	–
C[C@]12CCC(=O)C=C1CC[C@@H]1[C@@H]2[C@@H](O)C[C@]2(C=O)[C@@H](C(=O)CO)CC[C@@H]12	–	100	–	–	–	–	100	–
CC(=O)S[C@@H]1CC2=CC(=O)CC[C@]2(C)[C@H]2CC[C@@]3(C)[C@@H](CC[C@@]34CCC(=O)O4)[C@H]12	–	–	–	–	–	–	–	RBA [28]: 2.3%; RBA [29]: 11%; Activity [12]: 0.93; Activity [13]: 2.83; Activity [14]: 1.47

Source: ChEMBL document CHEMBL1122971, “Aldosterone antagonists. 1. Synthesis and biological activities of 11 beta,18-epoxypregnane derivatives” (J Med Chem, 1985)
